Source: PubChem (Broad Institute)
An excerpt weighted towards active compounds, which were near 3% of everything screened.
N-glyco inh: increase of ERlucT glycosylation luciferase signal, primary screen, N-linked glycosylation inhibitor project, D54 ERlucT cells, luminescence, set 2 | 360,000 compounds, 0.23% hits | D54 ERlucT glycosylation luciferase reporter, 24 h; percent of 100 nM tunicamycin response | reporter increase, % at 12.5 µM;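 active = mean luciferase reporter signal, scaled so untreated is 0 and the glycosylation-blocking control 100, at or above a set limit in every replicate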;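 also: luciferase carries N-glycosylation sites so blocking glycosylation raises the light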
PfHsp90 set2: growth inhibition of PfHsp90-expressing yeast, primary screen, antimalarial PfHsp90 inhibitor project, S. cerevisiae, BacTiter-Glo luminescence, single point, set 2; 310,000 compounds, 0.32% hits; BacTiter-Glo ATP, 48 h; yeast lacking PDR1 and PDR3 efflux regulators; inhibition, % at 9.4 µM;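 active = every replicate shows inhibition above about 80%, whatever the replicate mean, limit read from the data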
HSF-1 act: HSF-1 activators, primary screen, NIH3T3-HGL cells, MG132 stress, luminescence, single point; NIH3T3-HGL HSF-1 luciferase reporter, 8 h; 100% = twice DMSO control signal; 300,000 compounds, 1.7% hits; activation, % at 9 µM;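 active = mean replicate activation of at least 50% with a set share of replicates each reaching 50%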
T cruzi inh: inhibitors of intracellular T. cruzi growth, primary screen, luminescence, NIH3T3 host cells; T. cruzi beta-gal in NIH3T3, 90 h; inhibition, % (test concentration not listed); 300,000 compounds, 1.4% hits;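 active = mean inhibition across valid replicates above about 55%, limit read from the data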;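 also: signal also drops with host cell toxicity which is not excluded here; higher percent means less beta-gal luminescence so fewer parasites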
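Read-out: Parasite load inhibition, % | Test system: Mouse NIH/3T3 fibroblasts infected with β-gal-expressing T. cruzi Tulahuen C4 | Amount: 5,000 cells/well | Medium: DMEM, 2% fetal bovine serum | Signal: GalScreen β-gal luminescence, detergent lysis, 60 min | Timing: 3 h attach, ≥90 h co-culture | Also added: Tulahuen C4 trypomastigotes, 5000/well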
PvdQ acylase: P. aeruginosa PvdQ acylase inhibitors, primary screen, biochemical, fluorescence, plate reader and imaging, single point | PvdQ acylase [Pseudomonas aeruginosa LESB58] | purified PvdQ acylase | inhibition, % at 10 µM | 340,000 compounds, 0.063% hits | AID 488965, 2010; in the data active = inhibition above about 30%, passing the limit was not always enough
CaV13 ICDI inh: Primary screen for inhibitors of IQ motif and Ca2+-dependent inactivation inhibitor domain binding in CACNA1D, Förster resonance energy transfer in living cells, …. HEK cells, CFP/YFP FRET ICDI-IQ, plate reader, 10 min; percent FRET-ratio fall versus neutral wells. inhibition, % at 12.3 µM. 340,000 compounds, 0.098% hits. AID 743397;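 active = mean replicate inhibition of at least 30% and at least 1% of replicates passing that level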
Large screens that a line does not name were inactive.

COc1ccc(-c2cc(C(=O)N3CCN(c4cccc(C)c4C)CC3)c3ccccc3n2)cc1OC	T cruzi inh 62 (no result: PfHsp90 set2, CaV13 ICDI inh)
Cc1ccc(C(C[N+](=O)[O-])Sc2ccc(N)cc2)cc1 (centres undefined)	PfHsp90 set2 107
CCCCc1c(-c2ccccc2OC)ncn1Cc1c(F)cccc1F	none (no result: N-glyco inh, PfHsp90 set2, HSF-1 act, T cruzi inh, PvdQ acylase)
Cn1c(CCCOc2ccc(Cl)cc2Cl)nnc1SCC(=O)Nc1ccc(F)c(Cl)c1	none
COC(=O)c1ccc(OC(=O)c2ccco2)cc1	PvdQ acylase 81
Cc1ccc(CSc2nnc(-c3ccccn3)n2Cc2cccs2)cc1	none (no result: PfHsp90 set2, HSF-1 act, T cruzi inh, PvdQ acylase)
COc1ccc(-c2nc3c(c(=O)[nH]c(=O)n3Cc3ccccc3)n2Cc2ccccc2)cc1	T cruzi inh 61
CCOC(=O)c1c(-c2ccccc2)csc1NC(=O)CCN1CCOCC1	HSF-1 act 74.4
Cc1ccc2cc(CCNC(=O)c3cccs3)c(=O)[nH]c2c1C	HSF-1 act 58
Cc1ccc(C(C[N+](=O)[O-])n2nc(C)cc2C)cc1 (centres undefined)	none
CCCCn1c(NC(=O)c2ccccc2)nc2ccccc21	T cruzi inh 55.6
COC(=O)c1ccc(OC(=O)c2cccs2)cc1	PvdQ acylase 55
O=C1NC(=O)C(c2cn(-c3ccccc3)nc2-c2ccc(F)cc2)N1 (centres undefined)	none (no result: CaV13 ICDI inh)
O=c1[nH]c2ccccc2cc1CN(Cc1cccnc1)S(=O)(=O)c1ccc([N+](=O)[O-])cc1	HSF-1 act 63, T cruzi inh 56
CCOC(=O)c1cc2c(=O)n3ccccc3nc2n(CCCOC)c1=NC(=O)c1ccncc1	CaV13 ICDI inh 152.6 (no result: PfHsp90 set2)
CC(=O)NC(c1ccco1)c1cc(Cl)c2cccnc2c1O (centres undefined)	none (no result: PfHsp90 set2, HSF-1 act, T cruzi inh, PvdQ acylase)
CCC1CCCCN1c1nc(-c2ccncc2)nc2ccccc12 (centres undefined)	T cruzi inh 63.2
CCn1c(CNC(=O)COc2ccc(C(C)C)cc2)nnc1SCC(=O)NC1CCCCC1C (centres undefined)	none (no result: PfHsp90 set2)
Cc1nn(CCCC(=O)Nc2cc(Oc3ccccc3)cc([N+](=O)[O-])c2)c(C)c1[N+](=O)[O-]	none
Clc1ccc(CN2CCN(c3ncc(Cc4ccccc4)cn3)CC2)c(Cl)c1	none (no result: N-glyco inh, PfHsp90 set2, HSF-1 act, T cruzi inh, PvdQ acylase)
CCC(=O)NC(c1ccco1)c1cc(Cl)c2cccnc2c1OC (centres undefined)	none (no result: PfHsp90 set2, HSF-1 act, T cruzi inh)
CCOc1cc(N2CCOCC2)c(OCC)cc1NC(=O)c1cc(S(=O)(=O)N2CCOCC2)ccc1F	none (no result: HSF-1 act, T cruzi inh)
Cc1csc(Cn2c(CN(C)C)nc3ccccc3c2=O)n1	none
O=C(O)CSc1nc2ccccc2nc1Cc1ccccc1F	HSF-1 act 53.5
CCCS(=O)(=O)NC(=O)C1(C)CCCN(C(=O)c2cc(F)cc(F)c2)C1 (centres undefined)	none (no result: PfHsp90 set2, HSF-1 act, T cruzi inh, PvdQ acylase)
Cc1ccc(NC(=S)N2CCCC(c3nc4ccccc4[nH]3)C2)cc1 (centres undefined)	none
COc1ccc2c(c1)CCc1sc(NC(=O)c3ccco3)nc1-2	none (no result: CaV13 ICDI inh)
C=CCN1C(=O)NC(c2ccccc2)(C(F)(F)F)S/C1=C(\C#N)c1nnc(N2CCOCC2)n1-c1ccccc1 (centres undefined)	HSF-1 act 83.4
COC(=O)[C@]12C[C@H](CC(=O)NCCC(C)C)C(=O)N(CCC3=CCCCC3)C1=C[C@H](COCc1ccccc1)O[C@@H]2C	none (no result: N-glyco inh, PfHsp90 set2, HSF-1 act, T cruzi inh, PvdQ acylase)
Cc1ccc(NC(=O)COC(=O)c2ccc3c(c2)OCO3)cc1S(=O)(=O)N1CCCCC1	HSF-1 act 56 (no result: CaV13 ICDI inh)
CCN1CCN(S(=O)(=O)c2ccc(C(=O)Nc3sc4c(c3C(N)=O)CCN(CC)C4)cc2)CC1	none
CC1CC(=Cc2ccc(N)cc2)C(=O)O1 (centres undefined)	none (no result: HSF-1 act, T cruzi inh)
C/C(Cn1cnc([N+](=O)[O-])n1)=N\NC(=O)c1ccccc1F	HSF-1 act inconclusive, T cruzi inh 75 (no result: CaV13 ICDI inh)
CCn1c2ccccc2c2cc(NC(=O)COC(=O)c3ccccc3O)ccc21	none
COc1ccc2c(c1OC)C(CC(C)=O)N1CCc3cc4c(cc3C1C2=O)OCO4 (centres undefined)	none (no result: PfHsp90 set2, HSF-1 act, T cruzi inh, PvdQ acylase)
